Laboratory results from ChEMBL document CHEMBL1125281, “Identification and synthesis of a receptor binding site of human anaphylatoxin C5a” (J Med Chem, 1991).
pKi: −log10 of the molar value. Where a SMILES comes first, the peptide text is derived from it. Bridges are numbered along the chain shown (N, C = ends). The star is where a group is joined. Acm = CC(=O)NC*

What was measured:
[1] = molecular target: T1, C5a anaphylatoxin chemotactic receptor 1 (Homo sapiens, UniProt P21730); test: Inhibition of [125I]C5a binding to anaphylatoxin chemotactic receptor of PMNL cells; type: cell-based
T1 sequence (P21730 whole entry): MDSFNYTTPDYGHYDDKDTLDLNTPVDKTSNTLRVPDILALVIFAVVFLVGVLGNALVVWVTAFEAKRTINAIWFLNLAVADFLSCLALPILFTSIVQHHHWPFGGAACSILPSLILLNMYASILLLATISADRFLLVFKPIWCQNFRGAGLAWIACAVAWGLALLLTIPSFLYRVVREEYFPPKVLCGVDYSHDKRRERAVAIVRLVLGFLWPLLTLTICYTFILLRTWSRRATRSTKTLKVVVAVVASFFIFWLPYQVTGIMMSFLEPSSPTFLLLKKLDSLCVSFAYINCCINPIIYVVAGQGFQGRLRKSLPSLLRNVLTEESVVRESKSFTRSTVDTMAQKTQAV
Method in brief: (§1)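 Intact human PMNL isolated from peripheral blood by one-step density centrifugation. Cells incubated 20 min at 23 °C with [125I]C5a (1 × 10⁻⁹ M), test peptide and protease inhibitors. Cells separated from free ligand by centrifugation through silicone oil at 10000g; pellet γ counts read.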

[2] = molecular target: T1, C5a anaphylatoxin chemotactic receptor 1; test: Inhibition of [125I]C5a binding to anaphylatoxin chemotactic receptor of PMNL membranes
[3] = molecular target: T1, C5a anaphylatoxin chemotactic receptor 1; test: Inhibition of [125I]C5a binding to C5a anaphylatoxin chemotactic receptor in PMNL intact cells; inactive; type: cell-based; method in brief: as §1
[4] = molecular target: T1, C5a anaphylatoxin chemotactic receptor 1; test: Inhibition of [125I]C5a binding to C5a anaphylatoxin chemotactic receptor in PMNL membranes; type: cell membranes
[5] = molecular target: T1, C5a anaphylatoxin chemotactic receptor 1; test: Inhibition of [125I]-C5a anaphylatoxin chemotactic receptor binding to PMNL membranes.

`CC(=O)N[C@@H](C)C(=O)N[C@@H](C)C(=O)N[C@@H](CCCCN)C(=O)N[C@@H](Cc1ccc(O)cc1)C(=O)N[C@@H](CCCCN)C(=O)N[C@@H](Cc1c[nH]cn1)C(=O)N[C@@H](CO)C(=O)N[C@H](C(=O)N[C@H](C(=O)N[C@@H](CCCCN)C(=O)N[C@@H](CCCCN)C(=O)O)C(C)C)C(C)C` (Ac-AAKYKHSVVKK-OH) was tested, and the Ki [1] was “Not Active” and the Ki [2] was “Not Active”.
In the case of `CSCC[C@H](NC(=O)[C@H](CC(=O)O)NC(=O)[C@H](CCCCN)NC(=O)[C@H](Cc1c[nH]cn1)NC(C)=O)C(=O)N[C@@H](CCC(N)=O)C(=O)N[C@@H](CC(C)C)C(=O)NCC(=O)N[C@@H](CCCN=C(N)N)C(=O)O` (Ac-HKDMQLGR-OH), the Ki [3] was “Not Active”.
Compound `CSCC[C@H](NC(=O)[C@H](CC(=O)O)NC(=O)[C@H](CCCCN)NC(=O)[C@H](Cc1cnc[nH]1)NC(C)=O)C(=O)N[C@@H](CCC(N)=O)C(=O)N[C@@H](CC(C)C)C(=O)NCC(=O)N[C@@H](CCCNC(=N)N)C(=O)O` (Ac-HKDMQLGR-OH) has a pKi [4] of 3.82.
With `CC[C@H](C)[C@H](NC(=O)[C@H](CC(N)=O)NC(=O)[C@H](C)NC(=O)[C@H](CCCN=C(N)N)NC(=O)[C@H](CC(C)C)NC(=O)[C@H](CCC(N)=O)NC(=O)[C@H](CO)NC(=O)[C@H](C)NC(=O)[C@@H](NC(=O)[C@@H](NC(=O)[C@H](CCSC)NC(C)=O)C(C)C)C(C)C)C(=O)N[C@@H](CO)C(=O)N[C@@H](Cc1c[nH]cn1)C(=O)N[C@@H](CCCCN)C(=O)N[C@@H](CC(=O)O)C(=O)N[C@@H](CCSC)C(=O)N[C@@H](CCC(N)=O)C(=O)N[C@@H](CC(C)C)C(=O)NCC(=O)N[C@@H](CCCN=C(N)N)C(=O)O` (Ac-MVVASQLRANISHKDMQLGR-OH) the Ki [1] was “Not Active”.
Compound `CC[C@H](C)[C@H](NC(=O)[C@H](CC(N)=O)NC(=O)[C@H](C)NC(=O)[C@H](CCCNC(=N)N)NC(=O)[C@H](CC(C)C)NC(=O)[C@H](CCC(N)=O)NC(=O)[C@H](CO)NC(=O)[C@H](C)NC(=O)[C@@H](NC(=O)[C@@H](NC(=O)[C@H](CCSC)NC(C)=O)C(C)C)C(C)C)C(=O)N[C@@H](CO)C(=O)N[C@@H](Cc1cnc[nH]1)C(=O)N[C@@H](CCCCN)C(=O)N[C@@H](CC(=O)O)C(=O)N[C@@H](CCSC)C(=O)N[C@@H](CCC(N)=O)C(=O)N[C@@H](CC(C)C)C(=O)NCC(=O)N[C@@H](CCCNC(=N)N)C(=O)O` (Ac-MVVASQLRANISHKDMQLGR-OH) has a pKi [5] of 4.30.
`CC[C@H](C)[C@H](NC(=O)[C@H](CCCNC(=N)N)NC(=O)[C@H](C)NC(=O)[C@H](C)NC(=O)[C@H](CCCNC(=N)N)NC(=O)[C@H](CCC(N)=O)NC(=O)[C@H](CCC(=O)O)NC(=O)[C@H](CSCNC(C)=O)NC(=O)[C@@H](NC(C)=O)[C@@H](C)O)C(=O)N[C@@H](CO)C(=O)N[C@@H](CC(C)C)C(=O)O` (Ac-TC(Acm)EQRAARISL-OH) was tested, and the Ki [1] was “Not Active” and the Ki [2] was “Not Active”.
In the case of `CC(C)C[C@H](NC(=O)[C@H](CCC(N)=O)NC(=O)[C@H](CO)NC(=O)[C@H](C)NC(=O)[C@@H](NC(=O)[C@@H](NC(=O)[C@H](C)N)C(C)C)C(C)C)C(=O)N[C@@H](CCCN=C(N)N)C(=O)O` (H-AVVASQLR-OH), the Ki [1] was “Not Active” and the Ki [2] was “Not Active”.
For `CC[C@H](C)[C@H](NC(=O)[C@H](CCCN=C(N)N)NC(=O)[C@H](C)NC(=O)[C@@H](N)CSCNC(C)=O)C(=O)N[C@@H](CO)C(=O)N[C@@H](CC(C)C)C(=O)NCC(=O)N1CCC[C@H]1C(=O)N[C@@H](CCCN=C(N)N)C(=O)N[C@@H](CCSC)C(=O)N[C@@H](CSCNC(C)=O)C(=O)N[C@@H](CCCCN)C(=O)O` (H-C(Acm)ARISLGPRMC(Acm)K-OH), the Ki [1] was “Not Active” and the Ki [2] was “Not Active”.
With `CC(C)[C@@H]1NC(=O)[C@H](CO)NC(=O)[C@H](Cc2c[nH]cn2)NC(=O)[C@H](CCCCN)NC(=O)[C@H](Cc2ccc(O)cc2)NC(=O)[C@H](CCCCN)NC(=O)[C@H](C)NC(=O)[C@@H](N)CSSC[C@@H](C(=O)O)NC(=O)[C@H](C(C)C)NC1=O` (H-CAKYKHSVVC-OH; disulfide 1-10) the Ki [1] was “Not Active” and the Ki [2] was “Not Active”.
For `CC[C@H](C)[C@H](NC(=O)[C@H](CC(N)=O)NC(=O)[C@H](C)NC(=O)[C@H](CCCNC(=N)N)NC(=O)[C@H](CC(C)C)NC(=O)[C@H](CCC(N)=O)NC(=O)[C@H](CO)NC(=O)[C@H](C)NC(=O)[C@@H](NC(=O)[C@@H](NC(=O)[C@H](CCSC)NC(=O)[C@H](CCSC)NC(=O)[C@H](CCC(=O)O)NC(=O)[C@@H](NC(=O)[C@@H](N)Cc1ccccc1)[C@@H](C)O)C(C)C)C(C)C)C(=O)N[C@@H](CO)C(=O)N[C@@H](Cc1cnc[nH]1)C(=O)N[C@@H](CCCCN)C(=O)N[C@@H](CC(=O)O)C(=O)N[C@@H](CCSC)C(=O)N[C@@H](CCC(N)=O)C(=O)N[C@@H](CC(C)C)C(=O)NCC(=O)N[C@@H](CCCNC(=N)N)C(=O)O` (H-FTEMMVVASQLRANISHKDMQLGR-OH), the pKi [5] was 4.00.
In the case of `CSCC[C@H](NC(=O)[C@H](CC(=O)O)NC(=O)[C@H](CCCCN)NC(=O)[C@@H](N)Cc1c[nH]cn1)C(=O)N[C@@H](CCC(N)=O)C(=O)N[C@@H](CC(C)C)C(=O)NCC(=O)N[C@@H](CCCN=C(N)N)C(=O)O` (H-HKDMQLGR-OH), the Ki [3] was “Not Active” and the pKi [4] was 3.52.
In the case of `CC(C)[C@H](NC(=O)[C@H](C)NC(=O)[C@H](C)NC(=O)CNC(=O)[C@H](CC(=O)O)NC(=O)[C@H](Cc1ccc(O)cc1)NC(=O)[C@H](C)NC(=O)[C@H](C)NC(=O)[C@H](CCCCN)NC(=O)[C@H](CCCCN)NC(=O)[C@@H](NC(=O)[C@@H](NC(=O)[C@H](CO)NC(=O)[C@@H](N)Cc1c[nH]cn1)C(C)C)C(C)C)C(=O)N[C@@H](CC(N)=O)C(=O)N[C@@H](CC(N)=O)C(=O)N[C@@H](CC(=O)O)C(=O)N[C@@H](CCC(=O)O)C(=O)O` (H-HSVVKKAAYDGAAVNNDE-OH), the Ki [1] was “Not Active” and the Ki [2] was “Not Active”.
With `CC(C)[C@H](NC(=O)[C@H](CO)NC(=O)[C@H](Cc1c[nH]cn1)NC(=O)[C@@H](N)CCCCN)C(=O)N[C@H](C(=O)N[C@@H](CCCCN)C(=O)N[C@@H](CCCCN)C(=O)O)C(C)C` (H-KHSVVKK-OH) the Ki [1] was “Not Active” and the Ki [2] was “Not Active”.
For `CC[C@H](C)[C@H](NC(=O)[C@H](CC(N)=O)NC(=O)[C@H](C)NC(=O)[C@H](CCCN=C(N)N)NC(=O)[C@H](CC(C)C)NC(=O)[C@H](CCC(N)=O)NC(=O)[C@@H](N)CO)C(=O)N[C@@H](CO)C(=O)N[C@@H](Cc1c[nH]cn1)C(=O)N[C@@H](CCCCN)C(=O)N[C@@H](CC(=O)O)C(=O)N[C@@H](CCSC)C(=O)N[C@@H](CCC(N)=O)C(=O)N[C@@H](CC(C)C)C(=O)NCC(=O)N[C@@H](CCCN=C(N)N)C(=O)O` (H-SQLRANISHKDMQLGR-OH), the Ki [1] was “Not Active”.
With `CC(=O)NCSC[C@H](NC(=O)[C@H](C)NC(=O)[C@H](CCCCN)NC(=O)[C@H](CCCCN)NC(=O)[C@@H](NC(=O)[C@@H](NC(=O)[C@@H](N)CO)C(C)C)C(C)C)C(=O)N[C@@H](Cc1ccc(O)cc1)C(=O)N[C@@H](CC(=O)O)C(=O)NCC(=O)N[C@@H](C)C(=O)O` (H-SVVKKAC(Acm)YDGA-OH) the Ki [1] was “Not Active” and the Ki [2] was “Not Active”.
`CC[C@H](C)[C@@H]1NC(=O)[C@H](CCC(=O)O)NC(=O)[C@H](CCC(=O)O)NC(=O)[C@@H](NC(=O)[C@H](CCCCN)NC(=O)[C@H](CCCCN)NC(=O)[C@H](CCC(N)=O)NC(=O)[C@H](CC(C)C)NC(=O)[C@@H](N)[C@@H](C)O)CSSC[C@@H](C(=O)N[C@@H](Cc2ccc(O)cc2)C(=O)N[C@@H](CC(=O)O)C(=O)NCC(=O)N[C@@H](C)C(=O)O)NC(=O)[C@H](C)NC(=O)[C@H](CCCCN)NC(=O)[C@H](CCCCN)NC(=O)[C@H](C(C)C)NC(=O)[C@H](C(C)C)NC(=O)[C@H](CO)NC(=O)[C@H](Cc2c[nH]cn2)NC(=O)[C@H](CCCCN)NC(=O)[C@H](Cc2ccc(O)cc2)NC(=O)[C@H](CCCCN)NC(=O)[C@H](C)NC(=O)[C@H](C)NC1=O` (H-TLQKKCEEIAAKYKHSVVKKACYDGA-OH; disulfide 6-22) was tested, and the Ki [1] was “Not Active” and the Ki [2] was “Not Active”.
For `CC[C@H](C)[C@H](NC(=O)[C@H](CCC(=O)O)NC(=O)[C@H](CCC(=O)O)NC(=O)[C@@H](NC(=O)[C@H](CCCCN)NC(=O)[C@H](CCCCN)NC(=O)[C@H](CCC(N)=O)NC(=O)[C@H](CC(C)C)NC(=O)[C@@H](N)[C@@H](C)O)[C@@H](C)CC)C(=O)N[C@@H](C)C(=O)N[C@@H](C)C(=O)N[C@@H](CCCCN)C(=O)N[C@@H](Cc1ccc(O)cc1)C(=O)N[C@@H](CCCCN)C(=O)O` (H-TLQKKIEEIAAKYK-OH), the Ki [1] was “Not Active” and the Ki [2] was “Not Active”.
For `CC[C@H](C)[C@H](N)C(=O)N[C@@H](CO)C(=O)N[C@@H](Cc1c[nH]cn1)C(=O)N[C@@H](CCCCN)C(=O)N[C@@H](CC(=O)O)C(=O)N[C@@H](CCSC)C(=O)N[C@@H](CCC(N)=O)C(=O)N[C@@H](CC(C)C)C(=O)NCC(=O)N[C@@H](CCCN=C(N)N)C(=O)O` [ISHKDMQLGR] (H-ISHKDMQLGR-OH), the Ki [3] was “Not Active”.
For `CC[C@H](C)[C@H](N)C(=O)N[C@@H](CO)C(=O)N[C@@H](Cc1cnc[nH]1)C(=O)N[C@@H](CCCCN)C(=O)N[C@@H](CC(=O)O)C(=O)N[C@@H](CCSC)C(=O)N[C@@H](CCC(N)=O)C(=O)N[C@@H](CC(C)C)C(=O)NCC(=O)N[C@@H](CCCNC(=N)N)C(=O)O` [ISHKDMQLGR] (H-ISHKDMQLGR-OH), the pKi [4] was 3.52.
